Hits are enriched below; roughly 2.6% of the tested compounds scored in any of these assays.
Myeloid diff MLP: myeloid differentiation induction; ER-HoxA9 myeloid progenitors, lysozyme-GFP differentiation, flow cytometry; calls only at 10 µM; 360,000 tested, 1% active;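 active = normalized GFP-positive differentiation at or above the plate's own cutoff, the solvent-only control mean plus 3 SD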;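 note: cells exposed to compound for four days before flow analysis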
T cell HTS: T cell immune modulation candidate; AID 2052; response (vesicle binding), % at 7 µM; 330,000 tested, 0.068% active; 2C CD8+ T cell-vesicle binding, flow cytometry; stronger effect = lower value;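 active = response, share of CD8 T cells binding vesicles, and their 90th percentile fluorescence all below set limits, cut at about 80% in these data, passing the limit was not always enough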;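 note: values below 100% mean blocked vesicle binding to the CD8+ T cells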
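Assay system – 2C mouse CD8+ T cells · Also added – QL9-loaded Drosophila micro-vesicles · Timing – Cell–vesicle co-incubation 1.5 h at 37 °C, staining 20 min on ice · Signal – flow cytometry of vesicle-bound cells · Measure – percent CD8+ FL2 mean versus row control · Controls – Peptide-free naked vesicles (low) and QL9 vesicles with 0.7% DMSO vehicle (high)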
SKN-1 block: C. elegans SKN-1 inhibition; C. elegans VP596 Pgst-4::GFP/RFP ratio, acrylamide-induced, 24 h; AID 624304; 360,000 tested, 0.49% active; inhibition, % at 21.8 µM;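 active = interference check ratio from 0.5 to 1.5 plus GFP to RFP signal ratio inhibition reaching or exceeding a fixed threshold, cut at about 30% in these data, passing the limit was not always enough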
GRK2 aptamer HTS: inhibitors of human GRK2 displacing RNA aptamer; bead flow cytometry, FAM-aptamer displacement from GRK2; AID 488847; 330,000 tested, 0.59% active; P25098; inhibition of aptamer binding, % at 10 µM;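 active = inhibition of aptamer binding above 40%, roughly 3 SD of noise, on plates passing a quality check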;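 note: median bead fluorescence of bound FAM aptamer so fluorescent compounds give negative values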
Rce1 inhib: yeast Ras-converting enzyme inhibition; yeast membranes, quenched prenylated peptide cleavage fluorescence; calls only; 290,000 tested, 0.27% active; AID 2563;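 active = fall in fluorescence gain of 50% or more versus controls, with final raw signal at or below 3038400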
Rin1-Abl PPI inh: blocks binding of human Rin1 to Abl. inhibition, % at 7.35 µM. TR-FRET Rin1/Abl binding, biochemical. 360,000 tested, 0.4% active. AID 588664; in the data active = inhibition above about 5%, passing the limit was not always enough
Myeloid diff: promotes myeloid progenitor differentiation; shares compounds with Myeloid diff MLP; ER-HoxA9 myeloid progenitors, GFP/Mac1 double-positive flow; calls only; 2,300 tested, 2% active;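 active = share of green or green-and-red cells above 9 and 9% in run 1 or 4 and 3% in run 2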
GFP autofluor: counter-screen for myeloid differentiation promoters: compound fluorescence; ER-HoxA9 myeloid progenitors, no estrogen, GFP autofluorescence flow cytometry; vehicle wells 0%, positive control 100%; AID 651707; shares compounds with Myeloid diff MLP; fluorescence response, % (no concentration beside the values); 2,300 tested, 7.4% active;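 active = over 5% cells positive for green fluorescent reporter, or over 2% positive for both it and APC stain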
Numbers stand for hits.

How did Fc1ccc(C2CCCN2Cc2nc(Cc3ccccc3)no2)cc1 (centres undefined) do in these assays?
Myeloid diff MLP: inactive; T cell HTS: inactive; SKN-1 block: inactive; GRK2 aptamer HTS: inactive; Rce1 inhib: inactive; Rin1-Abl PPI inh: inactive

Results for O=C(NCc1ccccc1)C1C(c2ccc3c(c2)OCO3)=Nc2ccccc2N1C(=O)c1ccco1 (centres undefined) ?
Myeloid diff MLP: inactive; SKN-1 block: inactive; Myeloid diff: inactive; GFP autofluor: inactive

How did Cc1noc(/C=C/N(C)C)c1S(=O)(=O)N1CCCC(C(=O)NCc2ccc(Cl)cc2)C1 (centres undefined) do in these assays?
Myeloid diff MLP: inactive; T cell HTS: inactive; SKN-1 block: inactive; GRK2 aptamer HTS: inactive; Rin1-Abl PPI inh: inactive

How did CN(C)c1cccc(Nc2ccc(-c3ccc(OC(F)(F)F)cc3)cn2)c1 do in these assays?
Myeloid diff MLP: active; SKN-1 block: inactive; Rin1-Abl PPI inh: inactive; Myeloid diff: inactive; GFP autofluor: inactive

Results for Cc1cccn2c(=O)c(/C=C3\SC(=S)NC3=O)c(NCCCN3CCOCC3)nc12 ?
Myeloid diff MLP: active; T cell HTS: inactive; SKN-1 block: 52.4; GRK2 aptamer HTS: inactive; Rce1 inhib: inactive; Rin1-Abl PPI inh: inactive; Myeloid diff: inactive; GFP autofluor: inactive

How did CCN(CC)C(=O)[C@H]1C[C@H](CC(=O)NC(C)(C)C)C(=O)N2CCc3c([nH]c4cc(-c5ccco5)ccc34)[C@]12C do in these assays?
Myeloid diff MLP: active; SKN-1 block: inactive; GRK2 aptamer HTS: 44; Rin1-Abl PPI inh: inactive; Myeloid diff: inactive; GFP autofluor: inactive

Results for Cn1c(=O)c2c(nc(NCc3cccnc3)n2Cc2cccc(C(F)(F)F)c2)n(C)c1=O ?
Myeloid diff MLP: inactive; T cell HTS: inactive; SKN-1 block: inactive; GRK2 aptamer HTS: inactive; Rce1 inhib: inactive; Rin1-Abl PPI inh: inactive

How did COc1ccc2[nH]c(=O)c(CN(Cc3ccco3)Cc3nnnn3Cc3ccccc3)cc2c1 do in these assays?
Myeloid diff MLP: inactive; T cell HTS: inactive; SKN-1 block: inactive; GRK2 aptamer HTS: inactive; Rce1 inhib: inactive; Rin1-Abl PPI inh: inactive; Myeloid diff: inactive; GFP autofluor: inactive

Results for c1ccc(CNc2ncnc3scc(-c4cccs4)c23)nc1 ?
Myeloid diff MLP: inactive; T cell HTS: inactive; SKN-1 block: inactive; GRK2 aptamer HTS: inactive; Rce1 inhib: inactive; Rin1-Abl PPI inh: inactive; Myeloid diff: inactive; GFP autofluor: inactive

What do the screens show for `O=C(NCCc1c[nH]c2ccccc12)/C(=C\c1cccnc1)NC(=O)c1ccccc1Br`?
Myeloid diff MLP: active; T cell HTS: inactive; SKN-1 block: inactive; GRK2 aptamer HTS: inactive; Rce1 inhib: inactive; Rin1-Abl PPI inh: inactive; Myeloid diff: inactive; GFP autofluor: inactive

Results for COC(=O)c1cc(OC)c(OC)cc1NC(=O)C1CCC(=O)N1S(=O)(=O)c1ccc(C)cc1 (centres undefined) ?
Myeloid diff MLP: inactive; T cell HTS: inactive; SKN-1 block: inactive; GRK2 aptamer HTS: inactive; Rce1 inhib: inactive; Rin1-Abl PPI inh: inactive

Results for CCn1cc(C(=O)Nc2ncccc2O)c(=O)c2cc(F)c(N3CCN(C(=O)c4ccco4)CC3)cc21 ?
Myeloid diff MLP: inactive; T cell HTS: inactive; SKN-1 block: inactive; GRK2 aptamer HTS: inactive; Rce1 inhib: inactive; Rin1-Abl PPI inh: inactive

Results for COc1ccc(CNC(=O)CN(C(=O)c2snc(C(N)=O)c2N)c2ccccc2F)cc1 ?
Myeloid diff MLP: inactive; T cell HTS: inactive; SKN-1 block: inactive; GRK2 aptamer HTS: inactive; Rin1-Abl PPI inh: inactive

What do the screens show for `COc1ccc(CC(=O)NC(C)c2nnc(SCC(=O)c3ccc(OC)cc3)n2C)cc1` (centres undefined)?
Myeloid diff MLP: inactive; T cell HTS: inactive; SKN-1 block: inactive; GRK2 aptamer HTS: inactive; Rce1 inhib: inactive; Rin1-Abl PPI inh: inactive

How did CCOC(=O)C1(CC2CC2)CCN(C(=O)c2cccnc2C)CC1 do in these assays?
Myeloid diff MLP: inactive; T cell HTS: inactive; SKN-1 block: inactive; GRK2 aptamer HTS: inactive; Rin1-Abl PPI inh: inactive; Myeloid diff: inactive; GFP autofluor: inactive

How did Cc1ccc(S(=O)(=O)NCCC(=O)Nc2ccc3c(c2)OCO3)cc1 do in these assays?
Myeloid diff MLP: inactive; T cell HTS: inactive; SKN-1 block: inactive; GRK2 aptamer HTS: inactive; Rce1 inhib: inactive; Rin1-Abl PPI inh: inactive; Myeloid diff: inactive; GFP autofluor: inactive

How did Cc1ccc(N2C(=O)CC(C)(C)CC2=O)cc1Cl do in these assays?
Myeloid diff MLP: inactive; T cell HTS: inactive; SKN-1 block: inactive; GRK2 aptamer HTS: inactive; Rce1 inhib: inactive; Rin1-Abl PPI inh: inactive

Results for O=C1OC(/C(=C\Nc2cc(Cl)ccc2O)[N+](=O)[O-])c2ccccc21 (centres undefined) ?
Myeloid diff MLP: inactive; T cell HTS: inactive; SKN-1 block: inactive; GRK2 aptamer HTS: inactive; Rce1 inhib: inactive; Rin1-Abl PPI inh: inactive; Myeloid diff: inactive; GFP autofluor: inactive

Results for Cc1ccc2cc(C#N)c(SCC(=O)NNC(=O)Cc3ccccc3)nc2c1 ?
Myeloid diff MLP: active; SKN-1 block: inactive; Rin1-Abl PPI inh: inactive; Myeloid diff: inactive; GFP autofluor: inactive

Results for COc1ccc(NS(=O)(=O)c2cc(NC(=O)c3sccc3C)ccc2N2CCOCC2)cc1 ?
Myeloid diff MLP: active; T cell HTS: inactive; SKN-1 block: inactive; GRK2 aptamer HTS: inactive; Rin1-Abl PPI inh: inactive; Myeloid diff: inactive; GFP autofluor: inactive

What do the screens show for `CCN1CCN(Cc2cccc(Oc3ccc(Cl)cc3)c2)CC1`?
Myeloid diff MLP: active; T cell HTS: inactive; SKN-1 block: inactive; GRK2 aptamer HTS: inactive; Rce1 inhib: inactive; Rin1-Abl PPI inh: inactive; Myeloid diff: inactive; GFP autofluor: inactive

Results for COc1cc(S(=O)(=O)N(Cc2ccco2)C2CCCC2)ccc1-n1cnnn1 ?
Myeloid diff MLP: inactive; T cell HTS: inactive; SKN-1 block: inactive; GRK2 aptamer HTS: inactive; Rce1 inhib: inactive; Rin1-Abl PPI inh: inactive

How did CC1(C)C2CCC1(C)C(SC(=N)N)C2 (centres undefined) do in these assays?
Myeloid diff MLP: inactive; SKN-1 block: inactive; Rin1-Abl PPI inh: inactive; Myeloid diff: inactive; GFP autofluor: inactive

How did CC1(C(=O)Nc2ccc3ccccc3c2)CCC(=O)N1C1CCN(Cc2ccccc2)CC1 (centres undefined) do in these assays?
Myeloid diff MLP: inactive; SKN-1 block: inactive; Rin1-Abl PPI inh: inactive

What do the screens show for `CC(=O)NC/C(C)=N\Nc1ccc([N+](=O)[O-])cc1`?
Myeloid diff MLP: active; T cell HTS: inactive; SKN-1 block: inactive; GRK2 aptamer HTS: inactive; Rce1 inhib: inactive; Rin1-Abl PPI inh: inactive; Myeloid diff: inactive; GFP autofluor: 49

Results for OC1COC(c2ccccc2)OC1C1OC(c2ccccc2)OCC1O (centres undefined) ?
Myeloid diff MLP: inactive; SKN-1 block: inactive; Rin1-Abl PPI inh: inactive

Results for Cc1ccc(N/C(N)=N/c2nc3c(c(=O)[nH]2)CCCC3)c(C)c1 ?
Myeloid diff MLP: active; T cell HTS: inactive; SKN-1 block: inactive; GRK2 aptamer HTS: inactive; Rce1 inhib: inactive; Rin1-Abl PPI inh: inactive; Myeloid diff: inactive; GFP autofluor: inactive

Source: PubChem BioAssay (several laboratories)
